Test results reported in ChEMBL document CHEMBL1134641, “Progress toward the development of a safe and effective agent for treating reentrant cardiac arrhythmias: synthesis and evaluation of ibutilide analogues with enhanced metabolic stability and diminished proarrhythmic potential” (2001).

Assays:
[1] = tested on: Canis familiaris; test: Ventricular effective refractory (VEPR) period measured in canine 24-h Infarction model at an cumulative intravenous dose of 0.72 uM/kg; assay type: functional, Canis lupus familiaris, Heart
Method in brief: (§1)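 Male mongrel dogs (16-22 kg) with LAD permanently ligated in two stages, studied 24 h after ligation. Compound given in saline (6.0 µmol/mL) as sequential intravenous doses to reach cumulative 0.24, 0.72 and 2.4 µmol/kg. VERP and other measurements taken at baseline and 15 min after each dose. Saline-dosed dogs served as controls. Results are means ± SEM, paired t-test, p ≤ 0.05.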

[2] = tested on: Canis familiaris; test: Ventricular effective refractory (VEPR) period measured in canine 24-h Infarction model at an cumulative intravenous dose of 0.24 uM/kg; assay type: functional, Canis lupus familiaris, Heart; method in brief: as §1
[3] = species: Canis familiaris; test: Atrial effective refractory period (AERP) measured in canine just after inducing atrial flutter (AFL) termination by the compound; assay type: functional, Canis lupus familiaris, Heart
[4] = tested on: Canis familiaris; test: Ventricular effective refractory period ([…]) measured in canine just after inducing atrial flutter (AFL) termination by the compound at a dose of 2.4 uM/kg; assay type: functional, Canis lupus familiaris, Heart
Method in brief: (§2)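 Conscious dogs, loosely restrained in a sling, with exteriorized electrode leads, studied 2 weeks after instrumentation. AFL was induced and counted as sustained if it lasted 5 min. Compound in saline given intravenously every 5 min to cumulative 0.024-12.0 µmol/kg. VERP was measured at AFL termination and 3 min after each dose. Results are means ± SEM versus baseline, p ≤ 0.05.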

[5] = tested on: Canis familiaris; test: Atrial MAPD90 measured in canine 24-h Infarction model at an cumulative intravenous dose of 0.72 uM/kg; assay type: functional, Canis lupus familiaris, Cardiac atrium
Method in brief: (§3)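 Male mongrel dogs (16-22 kg) with LAD permanently ligated in two stages; studied 24 h later. […] given IV in sequential doses to cumulative 0.24, 0.72, 2.4 µmol/kg. Saline controls (n=8) received vehicle, then a single IV 2.4 µmol/kg dose at the end. Measurements taken at baseline and 15 min after each dose. Means ± SEM, paired t-test, p ≤ 0.05.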

[6] = tested on: Canis familiaris; test: Ventricular MAPD90 measured in canine 24-h Infarction model at a single intravenous dose of 2.4 uM/kg; assay type: functional, Canis lupus familiaris, Heart
Method in brief: (§4)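 Dogs 24 h after two-stage LAD ligation. Compound in saline given iv in sequential doses (cumulative 0.24, 0.72, 2.4 µmol/kg); saline controls then given a single 2.4 µmol/kg iv dose. HR, IVR, BP, QT, spontaneous arrhythmias/min, ERPs and MAPD90 measured at baseline and 15 min after each dose. Means ± SEM, paired t-test, p≤0.05.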

[7] = tested on: Canis familiaris; test: Ventricular MAPD90 measured in canine 24-h Infarction model at an cumulative intravenous dose of 0.24 uM/kg; assay type: functional, Canis lupus familiaris, Heart; method in brief: as §4
[8] = tested on: Canis familiaris; test: Blood pressure measured in canine 24-h Infarction model at an cumulative intravenous dose of 2.4 uM/kg; assay type: functional, Canis lupus familiaris; method in brief: as §3
[9] = tested on: Canis familiaris; test: Ventricular MAPD90 measured in canine 24-h Infarction model at an cumulative intravenous dose of 0.72 uM/kg; assay type: functional, Canis lupus familiaris, Heart; method in brief: as §4
[10] = tested on: Canis familiaris; test: Heart Rate measured in canine just after inducing atrial flutter (AFL) termination by the compound at a dose of 9.6 uM/kg; assay type: functional, Canis lupus familiaris
[11] = tested on: Canis familiaris; test: Number of canine in which arrhythmias could not be induced at an cumulative intravenous dose of 2.4 uM/kg; assay type: functional, Canis lupus familiaris
Method in brief: (§5)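 Male mongrel dogs (16-22 kg) with LAD ligated in two stages, studied 24 h later. Programmed electrical stimulation at baseline and 15 min after each iv dose in saline (cumulative 0.24, 0.72, 2.4 µmol/kg). Saline controls then received a single 2.4 µmol/kg iv dose. Responses scored as NI (≤15 beats), NSVT (>15 beats, ends within 30 s), SVT (>30 s, needing pacing or cardioversion) or VF. A positive response was repeated.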

[12] = tested on: Canis familiaris; test: Atrial effective refractory period (AEPR) measured in canine 24-h Infarction model at an cumulative intravenous dose of 0.72 uM/kg; assay type: functional, Canis lupus familiaris, Cardiac atrium; method in brief: as §3
[13] = tested on: Canis familiaris; test: QT interval measured in canine just after inducing atrial flutter (AFL) termination by the compound at a dose of 4.8 uM/kg; assay type: functional, Canis lupus familiaris, Heart
Method in brief: (§6)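 Conscious, sling-restrained dogs with chronically implanted electrodes, studied after 2 weeks of recovery. Sustained AFL (>5 min) induced. Compound in saline given iv every 5 min to cumulative 0.024-12.0 µmol/kg. At AFL termination, HR, QT (paced cycle length 300 ms), AERP and VERP measured. Measurements then taken 3 min after each further dose. Significance p≤0.05 vs baseline.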

[14] = tested on: Canis familiaris; test: Idioventricular heart rate (IVR) measured in canine 24-h Infarction model at an cumulative intravenous dose of 0.24 uM/kg; assay type: functional, Canis lupus familiaris; method in brief: as §3
[15] = tested on: Canis familiaris; test: Ventricular effective refractory period ([…]) measured in canine just after inducing atrial flutter (AFL) termination by the compound at a dose of 4.8 uM/kg; assay type: functional, Canis lupus familiaris, Heart; method in brief: as §2
[16] = tested on: Canis familiaris; test: QT interval measured in canine 24-h Infarction model at a single intravenous dose of 2.4 uM/kg; assay type: functional, Canis lupus familiaris; method in brief: as §4
[17] = tested on: Canis familiaris; test: Number of canine in which nonsustained ventricular tachycardia (NSVT) was observed in PES-induced arrhythmias at an cumulative intravenous dose of 0.24 uM/kg; assay type: functional, Canis lupus familiaris, Cardiac ventricle; method in brief: as §5
[18] = tested on: Canis familiaris; test: Heart Rate measured in canine just after inducing atrial flutter (AFL) termination by the compound at a dose of 1.2 uM/kg; assay type: functional, Canis lupus familiaris
[19] = species: Canis familiaris; test: Atrial flutter cycle length (AFCLl) measured in canine just after inducing atrial flutter (AFL) termination by the compound; assay type: functional, Canis lupus familiaris, Heart
[20] = tested on: Canis familiaris; test: Blood pressure measured in canine 24-h Infarction model at an cumulative intravenous dose of 0.24 uM/kg; assay type: functional, Canis lupus familiaris; method in brief: as §3
[21] = tested on: Canis familiaris; test: Atrial MAPD90 measured in canine 24-h Infarction model at an cumulative intravenous dose of 0.24 uM/kg; assay type: functional, Canis lupus familiaris, Cardiac atrium; method in brief: as §3
[22] = tested on: Canis familiaris; test: Atrial effective refractory period (AERP) measured in canine just after inducing atrial flutter (AFL) termination by the compound at a dose of 0.24 umol/kg; assay type: functional, Canis lupus familiaris, Heart
[23] = tested on: Canis familiaris; test: Atrial effective refractory period (AERP) measured in canine just after inducing atrial flutter (AFL) termination by the compound at a dose of 1.2 uM/kg; assay type: functional, Canis lupus familiaris, Heart
[24] = tested on: Canis familiaris; test: Blood pressure measured in canine 24-h Infarction model at a single intravenous dose of 2.4 uM/kg; assay type: functional, Canis lupus familiaris; method in brief: as §3
[25] = tested on: Canis familiaris; test: QT interval measured in canine just after inducing atrial flutter (AFL) termination by the compound at a dose of 0.6 umol/kg; assay type: functional, Canis lupus familiaris, Heart; method in brief: as §6
[26] = tested on: Canis familiaris; test: QT interval measured in canine just after inducing atrial flutter (AFL) termination by the compound at a dose of 9.6 uM/kg; assay type: functional, Canis lupus familiaris, Heart; method in brief: as §6
[27] = tested on: Canis familiaris; test: Spontaneous arrhythmias measured in canine 24-h Infarction model at an cumulative intravenous dose of 2.4 uM/kg; assay type: functional, Canis lupus familiaris; method in brief: as §4
[28] = tested on: Canis familiaris; test: Atrial effective refractory period (AERP) measured in canine just after inducing atrial flutter (AFL) termination by the compound at a dose of 0.6 umol/kg; assay type: functional, Canis lupus familiaris, Heart
[29] = tested on: Canis familiaris; test: Heart Rate measured in canine just after inducing atrial flutter (AFL) termination by the compound at a dose of 2.4 uM/kg; assay type: functional, Canis lupus familiaris
[30] = tested on: Canis familiaris; test: Ventricular effective refractory (VEPR) period measured in canine 24-h Infarction model at an cumulative intravenous dose of 2.4 uM/kg; assay type: functional, Canis lupus familiaris, Heart; method in brief: as §1
[31] = tested on: Canis familiaris; test: Number of canine in which ventricular fibrillation (VF) was observed in PES-induced arrhythmias at an cumulative intravenous dose of 0.72 uM/kg; assay type: functional, Canis lupus familiaris, Cardiac ventricle; method in brief: as §5
[32] = tested on: Canis familiaris; test: Heart Rate measured in canine just after inducing atrial flutter (AFL) termination by the compound at a dose of 4.8 uM/kg; assay type: functional, Canis lupus familiaris

With `CCN(CCCCCC(C)(C)F)CCC[C@H](O)c1ccc(NS(C)(=O)=O)cc1.O=C(O)/C=C/C(=O)O` the VERP [1] was 170 ms, the VERP [2] was 162 ms and the AERP [3] was 149 ms. The VERP [4] was 143 ms, the “Atrial MAPD90” value [5] was 146 ms and the “Ventricular MAPD90” value [6] was 201 ms. For the same compound, the “Ventricular MAPD90” value [7] was 162 ms, the BP [8] was 119 mmHg and the “Ventricular MAPD90” value [9] was 170 ms. For the same compound, the HR [10] was 114 beats min-1, the No. of canine [11] was 10 and the AERP [12] was 166 ms. It also gave a QT interval [13] of 207 ms, an IVR [14] of 138 beats min-1 and a VERP [15] of 142 ms. It also gave a QT interval [16] of 238 ms, a No. of canine [17] of 2 and an HR [18] of 114 beats min-1. For the same compound, the AFLCl [19] was 165 ms, the BP [20] was 112 mmHg and the “Atrial MAPD90” value [21] was 148 ms. For the same compound, the AERP [22] was 160 ms, the AERP [23] was 160 ms and the BP [24] was 111 mmHg. It also gave a QT interval [25] of 208 ms, a QT interval [26] of 204 ms and a PVCs [27] of 73 number min-1. It also gave an AERP [28] of 153 ms, an HR [29] of 113 beats min-1 and a VERP [30] of 185 ms. For the same compound, the No. of canine [31] was 0 and the HR [32] was 118 beats min-1.
